Our source for the MIC, inhibition and Activity values is ChEMBL document CHEMBL2331438, “An efficient domino reaction in ionic liquid: synthesis and biological evaluation of some pyrano- and thiopyrano-fused heterocycles” (2013).

One assay has as its system Candida albicans. Put plainly: Antifungal activity against Candida albicans MTCC 227 after 48 hrs by broth microdilution method. It counts as functional. Background: In broth dilution the organism is exposed to a series of concentrations in liquid medium.
A further assay deals with Aspergillus fumigatus. Put plainly: Antifungal activity against Aspergillus fumigatus MTCC 3008 after 48 hrs by broth microdilution method. It counts as functional.
The test system of assay [1] is Mycobacterium tuberculosis. Put plainly: Antimycobacterial activity against Mycobacterium tuberculosis H37Rv at 250 ug/ml. It counts as functional. The essentials:
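M. tuberculosis H37Rv tested on L.J. (Löwenstein–Jensen) medium.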

Another assay deals with Vibrio cholerae. Put plainly: Antibacterial activity against Vibrio cholerae MTCC 3906 after 24 hrs by broth microdilution method. It counts as functional.
The next assay relates to Clostridium tetani. Description: Antibacterial activity against Clostridium tetani MTCC 449 after 24 hrs by broth microdilution method. It counts as functional.
For a further assay, the system named is Streptococcus pneumoniae. Put plainly: Antibacterial activity against Streptococcus pneumoniae MTCC 1936 after 24 hrs by broth microdilution method. It counts as functional.
The next assay relates to Salmonella typhi. Description: Antibacterial activity against Salmonella typhi MTCC 98 after 24 hrs by broth microdilution method. It counts as functional, Salmonella enterica subsp. enterica serovar Typhi.
Assay [2] can be described thus: Antioxidant activity assessed as ascorbic acid equivalent ferric ion reducing activity per 100 gram at 200 ug/ml by FRAP assay. It counts as functional.
The next assay deals with Bacillus subtilis. Description: Antibacterial activity against Bacillus subtilis MTCC 441 after 24 hrs by broth microdilution method. It counts as functional.
The next assay relates to Escherichia coli. Put plainly: Antibacterial activity against Escherichia coli MTCC 443 after 24 hrs by broth microdilution method. It counts as functional.
The mark [3] stands for this setting: Salmonella enterica, MTCC 98, 24 h.

In brackets after ≈: the same amount, converted by molar mass. Bounds are passed on as bounds.

One may read the MIC as the smallest concentration in the dilution series that meets the test's criterion for growth inhibition. Read a high MIC as a less susceptible organism. Regarding NYSTATIN, the MIC against Candida albicans and with Aspergillus fumigatus was 100 mg/L each time.
What is called inhibition is the drop in the measured response relative to a control, in per cent. Lower therefore signals a response near the control. Regarding `Cc1nn(-c2ccc([N+](=O)[O-])cc2)c2c1[C@@H]1c3cc4cccc(C)c4nc3SC[C@@H]1CO2`, at 250 µg/mL the inhibition in assay [1] was 20%. Besides, the MIC with Vibrio cholerae (MTCC 3906, 24 h) was 250 mg/L (≈ 562 µM); against Clostridium tetani (MTCC 449, 24 h), 200 mg/L (≈ 450 µM); in the assay with Streptococcus pneumoniae (MTCC 1936, 24 h) it was 200 mg/L (≈ 450 µM); with Salmonella typhi (setting [3]), 62.5 mg/L (≈ 141 µM); in the assay on Candida albicans (MTCC 227, 48 h) it was more than 1000 mg/L; in the assay with Aspergillus fumigatus (MTCC 3008, 48 h), more than 1000 mg/L. The MIC in the assay with Bacillus subtilis (MTCC 441, 24 h) turned out to be 250 mg/L (≈ 562 µM); in the assay on Escherichia coli (MTCC 443, 24 h) it was 100 mg/L (≈ 225 µM). The Activity in assay [2] turned out to be 49.8 mmol.
For GENTAMICIN, the MIC against Vibrio cholerae worked out at 5 mg/L; in the assay on Clostridium tetani, 5 mg/L; in the assay on Streptococcus pneumoniae, 0.5 mg/L; in the assay with Salmonella typhi (Salmonella enterica subsp. enterica serovar Typhi), 5 mg/L; against Bacillus subtilis, 1 mg/L; with Escherichia coli it was 0.05 mg/L.
The compound `Cc1nn(-c2ccccc2Cl)c2c1[C@@H]1c3c(ccc4c(C)cc(=O)oc34)OC[C@@H]1C(C)(C)O2` yielded an inhibition at 250 µg/mL in assay [1] of 40%. Also, the MIC against Vibrio cholerae (MTCC 3906, 24 h) was determined as 250 mg/L (≈ 540 µM); in the assay on Clostridium tetani (MTCC 449, 24 h), 250 mg/L (≈ 540 µM); with Streptococcus pneumoniae (MTCC 1936, 24 h) it was 250 mg/L (≈ 540 µM); in the assay with Salmonella typhi (setting [3]), 125 mg/L (≈ 270 µM); against Candida albicans (MTCC 227, 48 h) it was 1000 mg/L (≈ 2160 µM); against Aspergillus fumigatus (MTCC 3008, 48 h), 200 mg/L (≈ 432 µM). In addition, the MIC came to 100 mg/L (≈ 216 µM) with Bacillus subtilis (MTCC 441, 24 h) and 125 mg/L (≈ 270 µM) in the assay on Escherichia coli (MTCC 443, 24 h). In assay [2], the Activity came out at 210 mmol.
In turn, `Cc1nn(-c2cccc(Cl)c2)c2c1[C@@H]1c3cc4cccc(C)c4nc3SC[C@@H]1C(C)(C)O2` (single isomer, unassigned) registered an inhibition at 250 µg/mL in assay [1] of 91%. Also, the MIC with Vibrio cholerae (MTCC 3906, 24 h) came to 100 mg/L (≈ 216 µM); in the assay on Clostridium tetani (MTCC 449, 24 h) it was 1000 mg/L (≈ 2160 µM); with Streptococcus pneumoniae (MTCC 1936, 24 h) it was 100 mg/L (≈ 216 µM); against Salmonella typhi (setting [3]), 250 mg/L (≈ 541 µM); against Candida albicans (MTCC 227, 48 h) it was 500 mg/L (≈ 1080 µM); against Aspergillus fumigatus (MTCC 3008, 48 h), 500 mg/L (≈ 1080 µM). The MIC amounted to 200 mg/L (≈ 433 µM) in the assay on Bacillus subtilis (MTCC 441, 24 h) and 150 mg/L (≈ 325 µM) against Escherichia coli (MTCC 443, 24 h). In [2], the Activity worked out at 18.2 mmol.
On to `CCn1cc(C(=O)O)c(=O)c2cc(F)c(N3CCNCC3)cc21` [NORFLOXACIN], for which the MIC in the assay on Vibrio cholerae (MTCC 3906, 24 h) worked out at 10 mg/L (≈ 31.3 µM); with Clostridium tetani (MTCC 449, 24 h), 50 mg/L (≈ 157 µM); against Streptococcus pneumoniae (MTCC 1936, 24 h), 10 mg/L (≈ 31.3 µM); against Salmonella typhi (setting [3]) it was 10 mg/L (≈ 31.3 µM); with Bacillus subtilis (MTCC 441, 24 h), 100 mg/L (≈ 313 µM); in the assay on Escherichia coli (MTCC 443, 24 h) it was 10 mg/L (≈ 31.3 µM).
Turning to `Cc1nn(-c2ccc([N+](=O)[O-])cc2)c2c1[C@@H]1c3c(ccc4c(C)cc(=O)oc34)OC[C@@H]1CO2`, in [1], testing at 250 µg/mL gave an inhibition of 79%. For the same compound, the MIC with Vibrio cholerae (MTCC 3906, 24 h) was 250 mg/L (≈ 561 µM); with Clostridium tetani (MTCC 449, 24 h) it was 250 mg/L (≈ 561 µM); in the assay with Streptococcus pneumoniae (MTCC 1936, 24 h), 250 mg/L (≈ 561 µM); in the assay on Salmonella typhi (setting [3]) it was 200 mg/L (≈ 449 µM); against Candida albicans (MTCC 227, 48 h), 1000 mg/L (≈ 2250 µM); with Aspergillus fumigatus (MTCC 3008, 48 h), 250 mg/L (≈ 561 µM). Also, the MIC came to 200 mg/L (≈ 449 µM) against Bacillus subtilis (MTCC 441, 24 h) and 125 mg/L (≈ 281 µM) against Escherichia coli (MTCC 443, 24 h). Further, in assay [2], the Activity stood at 163 mmol.
`Cc1nn(-c2ccccc2)c2c1[C@@H]1c3cc4ccccc4nc3SC[C@@H]1CO2`: the inhibition at 250 µg/mL in assay [1] was 87%. Also, the MIC stood at 100 mg/L (≈ 259 µM) in the assay with Vibrio cholerae (MTCC 3906, 24 h); 62.5 mg/L (≈ 162 µM) against Clostridium tetani (MTCC 449, 24 h); 200 mg/L (≈ 519 µM) against Streptococcus pneumoniae (MTCC 1936, 24 h); 125 mg/L (≈ 324 µM) in the assay on Salmonella typhi (setting [3]); 500 mg/L (≈ 1300 µM) against Candida albicans (MTCC 227, 48 h); 500 mg/L (≈ 1300 µM) in the assay on Aspergillus fumigatus (MTCC 3008, 48 h). Further, the MIC in the assay on Bacillus subtilis (MTCC 441, 24 h) was 200 mg/L (≈ 519 µM); in the assay with Escherichia coli (MTCC 443, 24 h), 100 mg/L (≈ 259 µM). For the same compound, in assay [2], the Activity worked out at 126 mmol.
`Cc1ccc(-n2nc(C)c3c2OC[C@H]2COc4ccc5c(C)cc(=O)oc5c4[C@@H]32)cc1` returned an inhibition at 250 µg/mL in assay [1] of 32%. Also, the MIC with Vibrio cholerae (MTCC 3906, 24 h) came to 200 mg/L (≈ 483 µM); in the assay with Clostridium tetani (MTCC 449, 24 h) it was 200 mg/L (≈ 483 µM); in the assay on Streptococcus pneumoniae (MTCC 1936, 24 h), 250 mg/L (≈ 603 µM); with Salmonella typhi (setting [3]) it was 250 mg/L (≈ 603 µM); in the assay on Candida albicans (MTCC 227, 48 h), 1000 mg/L (≈ 2410 µM); against Aspergillus fumigatus (MTCC 3008, 48 h), 250 mg/L (≈ 603 µM). The MIC was 250 mg/L (≈ 603 µM) against Bacillus subtilis (MTCC 441, 24 h) and 200 mg/L (≈ 483 µM) against Escherichia coli (MTCC 443, 24 h). Further, the Activity in assay [2] was 213 mmol.
In [1], `c1ccc(-c2nn(-c3ccccc3)c3c2[C@@H]2c4cc5ccccc5nc4SC[C@@H]2CO3)cc1` gave an inhibition at 250 µg/mL of 40%. Further, the MIC in the assay on Vibrio cholerae (MTCC 3906, 24 h) was 250 mg/L (≈ 559 µM); in the assay with Clostridium tetani (MTCC 449, 24 h), 250 mg/L (≈ 559 µM); against Streptococcus pneumoniae (MTCC 1936, 24 h), 250 mg/L (≈ 559 µM); with Salmonella typhi (setting [3]), 250 mg/L (≈ 559 µM); against Candida albicans (MTCC 227, 48 h) it was 500 mg/L (≈ 1120 µM); in the assay with Aspergillus fumigatus (MTCC 3008, 48 h), 250 mg/L (≈ 559 µM). For the same compound, the MIC against Bacillus subtilis (MTCC 441, 24 h) was 200 mg/L (≈ 447 µM); with Escherichia coli (MTCC 443, 24 h) it was 100 mg/L (≈ 223 µM). Besides, in assay [2], the Activity is 105 mmol.
With `Cc1ccc(-n2nc(C)c3c2OC(C)(C)[C@H]2CSc4nc5c(C)cccc5cc4[C@@H]32)cc1` (single isomer, unassigned), 250 µg/mL produced 91% inhibition in assay [1]. The MIC stood at 200 mg/L (≈ 453 µM) in the assay on Vibrio cholerae (MTCC 3906, 24 h); 200 mg/L (≈ 453 µM) in the assay on Clostridium tetani (MTCC 449, 24 h); 100 mg/L (≈ 226 µM) in the assay with Streptococcus pneumoniae (MTCC 1936, 24 h); 125 mg/L (≈ 283 µM) against Salmonella typhi (setting [3]); 250 mg/L (≈ 566 µM) in the assay on Candida albicans (MTCC 227, 48 h); 500 mg/L (≈ 1130 µM) in the assay on Aspergillus fumigatus (MTCC 3008, 48 h). Further, the MIC in the assay with Bacillus subtilis (MTCC 441, 24 h) was found to be 100 mg/L (≈ 226 µM); against Escherichia coli (MTCC 443, 24 h), 125 mg/L (≈ 283 µM). Also, the Activity in [2] is 161 mmol.
